S1P3 antag: S1P3 (human) receptor antagonism | Q99500 | actives 0.27% (n = 170,000) | AID 485 | CHO S1P3 NFAT-BLA reporter, FRET fluorescence, antagonist mode | inhibition, % at 4.98 µM;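 active means inhibition above the plate cutoff, the mean inhibition of test wells on that plate plus 3 SD, cut at about 28% in these data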;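 further: cells challenged with S1P at its EC80 of 0.8 µM; blue over green emission ratio from cleaved BLA substrate after 4 h stimulation; 0% = S1P-stimulated wells and 100% = unstimulated DMSO-only wells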
S1P4 antag: blocks the human S1P4 receptor; O95977; S1P4-expressing cells, antagonist mode, reporter read-out; inhibition, % at 4.98 µM; actives 0.26% (n = 220,000); AID 1510; in the data active means inhibition above about 29%;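 further: 0% = wells stimulated with agonist and 100% = vehicle wells without agonist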
L major viab: reduces viability of Leishmania major promastigotes; resazurin fluorescence viability; inhibition, % at 10 µM; actives 9% (n = 200,000); AID 1063; in the data active means inhibition above about 50%;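 further: promastigotes grown with compound for 44 hours at 28 °C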
MDM2 E3 inh: Mdm2 E3 ligase (human) inhibition; cell-based MDM2 ubiquitination luciferase reporter, 2 h; 0 = plate control, 100 = twice control, blank-subtracted; actives 0.11% (n = 210,000); signal enhancement, % at 5 µM; Q00987;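 active means signal enhancement of 30% or more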;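 further: luminescence tracks abundance of the self-degrading MDM2-luciferase fusion protein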
Target sequence (Q00987 whole entry, looked up, the tested form may be a part): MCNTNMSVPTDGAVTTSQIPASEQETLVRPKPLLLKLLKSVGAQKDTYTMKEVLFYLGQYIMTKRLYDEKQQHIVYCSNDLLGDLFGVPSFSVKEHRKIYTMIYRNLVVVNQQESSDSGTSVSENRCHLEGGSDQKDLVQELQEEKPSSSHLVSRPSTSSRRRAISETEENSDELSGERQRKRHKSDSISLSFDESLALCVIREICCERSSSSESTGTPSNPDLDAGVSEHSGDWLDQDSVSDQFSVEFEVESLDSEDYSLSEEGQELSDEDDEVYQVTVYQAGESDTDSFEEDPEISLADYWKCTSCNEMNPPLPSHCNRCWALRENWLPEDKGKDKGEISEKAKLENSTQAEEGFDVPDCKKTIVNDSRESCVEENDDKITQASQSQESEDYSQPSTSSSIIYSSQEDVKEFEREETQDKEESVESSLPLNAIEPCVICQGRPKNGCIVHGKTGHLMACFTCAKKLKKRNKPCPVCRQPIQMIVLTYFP
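Assay system: stable mammalian line carrying autodegrading MDM2–luciferase fusion reporter; amount: 2000 cells seeded into each well; buffer or medium: DMEM; benchmarks: plate control and blank wells; signal: luciferase luminescence; timing: 2 h compound exposure at 37 °C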
S1P4 ag: agonists of human S1P4 receptor; activation, % at 4.98 µM; S1P4-expressing cell line, agonist reporter assay; O95977; AID 1509; actives 0.35% (n = 220,000); in the data active means activation above about 11%;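 further: 0% = DMSO vehicle and 100% = reference agonist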
The depositor's hits bear a star; / = not tested or not shown. This is one part of a sample in which hits are shown more often than they occur.

SMILES | S1P3 antag | S1P4 antag | L major viab | MDM2 E3 inh | S1P4 ag
CN1CCN(CC(O)(c2ccc(Cl)cc2)c2ccc(Cl)cc2)CC1 | 21 | 3 | 53* | -5 | 3
Cc1nc2cc(Nc3nnc(-c4ccccc4)c4ccccc34)ccc2n1C | / | -27 | 88* | -28 | -3
Cc1ccc(OCC(O)CN2CCN(CC(O)COC(C)C)CC2)c(C(C)(C)C)c1 (stereo not given) | 2 | -12 | 77* | -3 | -1
CCOc1ccc(NS(=O)(=O)c2cc(NC(=O)c3cccc(C)c3)ccc2Cl)cc1 | 11 | -3 | 99* | -10 | 0
COc1ccccc1C(=O)NCC(=O)N/N=C/c1cc(Br)ccc1OC(=O)/C=C\c1ccco1 | -3 | -3 | 92* | -5 | 0
O=C(/C=C/c1cccs1)Nc1ccc(N2CCOCC2)c(S(=O)(=O)Nc2cc(Cl)ccc2Cl)c1 | -8 | 8 | 11 | -11 | 6
CCOC(=O)c1c(-c2ccccc2)oc2ccc(OCC)cc12 | 2 | 9 | -6 | -14 | -1
O=C(Cc1ccccc1[N+](=O)[O-])N1CCc2ccccc2C1 | -4 | 0 | -3 | -3 | 1
CC(C)c1nc2sc(C(=O)O)c(N)c2c2c1CCCC2 | -4 | -13 | / | 5 | 0
Cc1ccc(C(=O)Nc2ccnc(-c3ccncc3)n2)cc1 | -8 | -1 | 12 | -23 | -1
O=C(O)CNC(=O)C12CC3CC(CC(Cl)(C3)C1)C2 | -14 | 0 | 0 | -54 | 0
CC(C)(C)C(=O)/C=c1\s/c(=C\c2ccc(-c3ccc([N+](=O)[O-])cc3)o2)c(=O)n1CC(=O)NC(N)=O | 6 | -10 | 20 | -22 | -1
Cc1ccc(NC(=O)C2CCN(S(=O)(=O)c3c(C)noc3C)CC2)cc1C | -9 | -3 | 99* | -7 | 0
CC(Oc1ccc(Cl)cc1)C(=O)NCCCn1ccnc1 (stereo not given) | / | 0 | -3 | -14 | -2
Cc1ccc2[nH]c(=O)c(CN(CC3CCCO3)S(=O)(=O)c3c(C)ccc4nsnc34)cc2c1 (stereo not given) | 12 | -9 | 95* | -29 | -1
C=CCn1c(=O)[nH]c2cc(C(=O)N3CCN(c4cccc(Cl)c4)CC3)ccc2c1=O | / | -11 | 1 | -15 | 2
Nc1ccc(Oc2ccc3nc(-c4ccccc4)c(-c4ccccc4)nc3c2)cc1 | / | 0 | 66* | -4 | 0
CC(C)Cn1ccc(=O)n(CC(C)C)c1=O | -12 | -3 | -7 | -9 | -1
CC(C)=CCC/C(C)=C/CC(C)(C)CNCCN1CCNCC1 | / | 2 | 100* | -29 | -2
Cc1noc(C)c1COC(=O)c1ccc(S(=O)(=O)N2CCCCC2)cc1 | -4 | -17 | -4 | -14 | 1
C=C(C)Cn1c(C)cc(C)c(S(=O)(=O)c2cccc(C)c2)c1=O | 15 | -17 | 96* | -15 | 0
FC(F)(F)c1cc(-c2ccccn2)nc2cc(-c3ccccc3)nn12 | -2 | -7 | / | -17 | 1
O=C(NC(=S)Nc1ccc(Cc2ccncc2)cc1)c1ccc(F)cc1 | -12 | -14 | -1 | -9 | 1
COc1ccc(-c2c[n+](CC(=O)OC3CC(C)CCC3C(C)C)c3n2CCC3)cc1 (stereo not given) | -8 | -20 | 100* | -26 | -1
CC(C)N(CCc1ccncc1)C(=O)Nc1ccc(Cl)c(Cl)c1 | 7 | -12 | 92* | -12 | -2
SMILES | S1P3 antag | S1P4 antag | L major viab | MDM2 E3 inh | S1P4 ag
CCCc1ccc(OCc2ccccc2)c2c(=O)cc(C(=O)OCC)oc12 | -7 | -5 | / | -11 | 2
COc1cc2c(C#N)c(N3CCc4ccccc4C3)nc(N)c2c(N)n1 | 5 | -23 | 54* | -19 | 0
COc1cc(CNCCO)cc(Br)c1OCc1ccccc1 | 7 | -18 | 97* | -24 | 3
CC(Oc1ncnc2ccccc12)C(=O)Nc1cccc(S(=O)(=O)N2CCOCC2)c1 (stereo not given) | 0 | -8 | 78* | -10 | 1
Cc1ccc(Oc2ccc(Cl)cc2NC(=O)c2ccc(F)cc2F)cc1 | -8 | -17 | 58* | -13 | 0
CC(C)(C)C(=O)Cn1c(=N)n(Cc2ccccc2Cl)c2ccccc21 | / | 8 | 100* | -12 | 0
CNCCCOc1cccc(OC(C)C)c1 | / | -16 | 1 | -25 | 4
CCN(Cc1ccccc1)C(c1ccncc1)c1nnnn1C(C)(C)C (stereo not given) | -9 | -6 | 11 | -16 | -1
Cc1ccc(-n2c(SCC(=O)NCCN3C(=O)CSC3=O)nnc2-c2ccccc2)cc1C | -24 | -11 | 4 | -12 | -1
COc1cc2c3c(c1)C1(C(=O)N3C(C)(C)C=C2C)C(C#N)=C(N)Oc2cc(C)oc(=O)c21 (stereo not given) | -12 | 1 | -6 | 8 | 0
